Consider one molecule from ChEMBL document CHEMBL4138139, “Discovery of VU6005649, a CNS Penetrant mGlu7/8 Receptor PAM Derived from a Series of Pyrazolo[1,5-a]pyrimidines” (ACS Med Chem Lett, 2017).

One experiment deals with Cytochrome P450 3A4 (Homo sapiens, UniProt P08684). Nature of the experiment: Inhibition of CYP3A4 in human liver microsomes using midazolam as substrate preincubated for 15 mins followed by NADPH addition measured after 8 mins by LC-MS/MS analysis. The format is ADME.
Experiment [1] is filed under the species Rattus norvegicus. As to the kind of experiment: Displacement of [3H]batrachotoxinin from sodium channel site 2 in Wistar rat brain membranes at 10 uM after 60 mins by scintillation counting method relative to control. As to conditions: Membrane. In kind it is cell membranes. In a few lines:
(§1)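 Single-concentration screen at 10 μM within a commercial lead-profiling panel of 68 GPCRs, ion channels and transporters. Activity read as percent inhibition of specific radioligand binding to each target.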
A general note: Displacement assays read how much labelled ligand stays bound in the presence of the test substance.

For experiment [2], the target named is B1 bradykinin receptor (Homo sapiens) (UniProt P46663). Nature of the experiment: Displacement of [3H]kallidin (des-Arg10, Leu9) from recombinant human bradykinin B1 receptor expressed in CHOK1 cell membranes at 10 uM measured after 60 mins by scintillation counting method relative to control. The gist of the method: as §1
The species entered for experiment [3] is Rattus norvegicus. As to the kind of experiment: Inhibition of rat kainate glutamate receptor at 10 uM relative to control. In a few lines:
as §1

For the next experiment, the target named is T1, Cytochrome P450 1A2 (Homo sapiens, UniProt P05177).
T1 sequence (P05177 whole entry): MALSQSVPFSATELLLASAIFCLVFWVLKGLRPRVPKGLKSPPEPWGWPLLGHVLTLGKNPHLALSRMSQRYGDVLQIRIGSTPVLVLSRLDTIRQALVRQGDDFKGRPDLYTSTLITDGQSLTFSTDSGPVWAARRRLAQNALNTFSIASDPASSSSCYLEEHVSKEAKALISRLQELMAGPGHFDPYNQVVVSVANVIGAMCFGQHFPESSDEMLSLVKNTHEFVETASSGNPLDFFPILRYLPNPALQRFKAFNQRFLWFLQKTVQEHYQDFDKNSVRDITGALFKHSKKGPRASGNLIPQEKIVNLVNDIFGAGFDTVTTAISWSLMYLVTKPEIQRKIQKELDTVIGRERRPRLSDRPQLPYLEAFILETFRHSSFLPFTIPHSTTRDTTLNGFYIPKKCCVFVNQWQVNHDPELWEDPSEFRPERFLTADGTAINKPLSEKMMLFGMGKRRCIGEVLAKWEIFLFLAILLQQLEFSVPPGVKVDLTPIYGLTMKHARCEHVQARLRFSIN
Nature of the experiment: Inhibition of CYP1A2 in human liver microsomes using phenacetin as substrate preincubated for 15 mins followed by NADPH addition measured after 8 mins by LC-MS/MS analysis. The format is ADME. A general note: Liver microsomes are vesicles of endoplasmic reticulum, rich in cytochrome P450 enzymes.

In experiment [4] the target is Alpha-2A adrenergic receptor (Homo sapiens) (UniProt P08913). As to the kind of experiment: Displacement of [3H]rauwolscine from full length human recombinant alpha2a receptor expressed in CHOK1 cells at 10 uM after 60 mins by scintillation counting method relative to control. The format is cell-based. The gist of the method: as §1
Experiment [5] deals with Metabotropic glutamate receptor 5 (Rattus norvegicus, UniProt P31424). Nature of the experiment: Negative allosteric modulation of rat mGlu5 receptor expressed in HEK cells assessed as decrease in glutamate-induced thallium flux incubated for 142 secs followed by glutamate addition measured after 120 secs by Fluo4-AM dye based fluorescence assay. The format is functional, cell-based.

The species named for experiment [6] is Rattus norvegicus. Nature of the experiment: Inhibition of rat N-type calcium channel at 10 uM relative to control. The gist of the method: as §1

Each structure is given as a SMILES string.

Sequence of Cytochrome P450 3A4 (P08684 whole entry): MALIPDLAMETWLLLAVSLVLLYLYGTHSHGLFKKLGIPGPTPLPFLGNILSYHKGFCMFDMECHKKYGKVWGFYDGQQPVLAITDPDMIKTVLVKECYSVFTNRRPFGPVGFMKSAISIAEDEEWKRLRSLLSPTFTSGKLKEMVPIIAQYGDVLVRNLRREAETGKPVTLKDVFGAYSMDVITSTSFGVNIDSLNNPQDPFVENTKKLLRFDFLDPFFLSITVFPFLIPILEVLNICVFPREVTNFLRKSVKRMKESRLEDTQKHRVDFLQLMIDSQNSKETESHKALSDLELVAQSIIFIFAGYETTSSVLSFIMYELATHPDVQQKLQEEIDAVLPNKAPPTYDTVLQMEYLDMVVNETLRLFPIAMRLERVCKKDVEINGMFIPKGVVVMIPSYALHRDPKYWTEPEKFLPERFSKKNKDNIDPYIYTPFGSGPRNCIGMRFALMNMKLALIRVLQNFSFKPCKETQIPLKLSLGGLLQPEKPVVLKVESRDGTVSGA
Sequence of Metabotropic glutamate receptor 5 (P31424 whole entry): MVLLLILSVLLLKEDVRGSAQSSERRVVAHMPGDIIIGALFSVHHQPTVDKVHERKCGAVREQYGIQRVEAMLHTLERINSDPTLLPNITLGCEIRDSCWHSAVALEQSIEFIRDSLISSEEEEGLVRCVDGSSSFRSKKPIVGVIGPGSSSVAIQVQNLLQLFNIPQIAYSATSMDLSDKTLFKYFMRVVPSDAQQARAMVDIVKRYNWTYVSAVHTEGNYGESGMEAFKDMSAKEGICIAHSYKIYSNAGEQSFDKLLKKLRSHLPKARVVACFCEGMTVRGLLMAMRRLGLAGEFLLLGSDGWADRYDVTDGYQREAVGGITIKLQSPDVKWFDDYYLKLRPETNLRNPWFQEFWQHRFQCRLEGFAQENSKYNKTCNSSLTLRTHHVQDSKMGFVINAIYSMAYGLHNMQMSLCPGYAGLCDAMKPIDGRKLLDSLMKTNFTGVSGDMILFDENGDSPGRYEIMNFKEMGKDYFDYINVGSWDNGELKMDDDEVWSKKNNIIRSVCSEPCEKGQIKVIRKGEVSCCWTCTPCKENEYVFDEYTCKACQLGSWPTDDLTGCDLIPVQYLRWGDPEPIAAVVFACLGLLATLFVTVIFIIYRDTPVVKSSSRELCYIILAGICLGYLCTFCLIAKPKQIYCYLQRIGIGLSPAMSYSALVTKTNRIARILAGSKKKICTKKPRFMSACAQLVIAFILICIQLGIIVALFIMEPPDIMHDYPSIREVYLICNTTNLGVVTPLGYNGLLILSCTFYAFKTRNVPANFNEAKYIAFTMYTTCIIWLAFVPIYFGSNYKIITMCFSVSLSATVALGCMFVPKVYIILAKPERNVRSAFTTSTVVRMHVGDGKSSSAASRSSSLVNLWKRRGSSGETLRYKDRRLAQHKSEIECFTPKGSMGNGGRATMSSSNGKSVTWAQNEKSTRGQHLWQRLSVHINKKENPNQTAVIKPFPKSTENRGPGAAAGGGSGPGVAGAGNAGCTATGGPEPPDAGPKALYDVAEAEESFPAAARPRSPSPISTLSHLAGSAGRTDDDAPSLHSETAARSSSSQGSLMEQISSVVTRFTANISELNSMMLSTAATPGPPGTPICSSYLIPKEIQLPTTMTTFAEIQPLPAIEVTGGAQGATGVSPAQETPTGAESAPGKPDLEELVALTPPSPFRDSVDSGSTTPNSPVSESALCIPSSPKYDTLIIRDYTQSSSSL
Sequence of Alpha-2A adrenergic receptor (Homo sapiens) (P08913 whole entry): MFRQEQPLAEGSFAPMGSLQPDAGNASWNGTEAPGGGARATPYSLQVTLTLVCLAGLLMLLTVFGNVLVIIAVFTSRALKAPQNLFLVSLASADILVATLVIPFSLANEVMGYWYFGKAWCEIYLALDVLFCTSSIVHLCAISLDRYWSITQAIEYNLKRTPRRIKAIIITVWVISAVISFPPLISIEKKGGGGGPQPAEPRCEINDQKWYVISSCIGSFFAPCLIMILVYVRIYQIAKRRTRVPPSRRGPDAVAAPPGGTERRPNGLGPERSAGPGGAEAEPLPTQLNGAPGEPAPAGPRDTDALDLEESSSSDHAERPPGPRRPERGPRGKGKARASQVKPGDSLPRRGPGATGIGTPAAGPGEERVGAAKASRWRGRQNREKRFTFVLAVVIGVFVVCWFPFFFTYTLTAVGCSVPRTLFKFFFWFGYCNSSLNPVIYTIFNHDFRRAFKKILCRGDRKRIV
Sequence of B1 bradykinin receptor (Homo sapiens) (P46663 whole entry): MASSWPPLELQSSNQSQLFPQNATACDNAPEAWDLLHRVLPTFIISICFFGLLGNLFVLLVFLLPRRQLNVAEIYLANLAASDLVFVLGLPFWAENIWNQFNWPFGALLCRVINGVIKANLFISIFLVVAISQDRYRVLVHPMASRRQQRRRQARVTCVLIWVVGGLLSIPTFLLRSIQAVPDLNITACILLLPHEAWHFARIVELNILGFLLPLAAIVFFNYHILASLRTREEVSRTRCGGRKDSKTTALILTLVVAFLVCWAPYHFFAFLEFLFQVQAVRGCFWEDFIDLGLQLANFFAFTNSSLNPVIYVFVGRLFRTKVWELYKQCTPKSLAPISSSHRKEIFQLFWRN

With `COc1ccc(-c2c(C)nn3c(C(F)(F)F)cc(C)nc23)c(F)c1F`, the figures for the IC50 (at Cytochrome P450 3A4; at Cytochrome P450 1A2; in experiment [5]) were greater than 30 µM, 3.08 µM and greater than 10 µM, respectively. For the same molecule, the inhibition (in the experiment filed under Rattus norvegicus [1]; in experiment [2]; in the experiment filed under Rattus norvegicus [3]; in experiment [4]; in the experiment filed under Rattus norvegicus [6]) was less than 50% throughout.

As a reminder, the IC50 is the concentration that inhibits the measured activity by half. The term inhibition denotes the change of the read-out against control, counted positive when it falls.
